The source made the active and inactive calls. The rule behind the calls is not given here.
Legend:
[1] = target: T1, ALK tyrosine kinase receptor (Homo sapiens, UniProt Q9UM73); assay: Induction of ALK degradation in human KARPAS299 cells after 16 hrs by immunoblot method; type: cell-based
Procedure, shortened: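 H3122 and Karpas 299 cells were given a dose titration for 16 h. ALK and Aurora A were then read by immunoblot. DC50 was calculated from the titrations, two independent experiments.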
Target sequence in this assay (Q9UM73 whole entry): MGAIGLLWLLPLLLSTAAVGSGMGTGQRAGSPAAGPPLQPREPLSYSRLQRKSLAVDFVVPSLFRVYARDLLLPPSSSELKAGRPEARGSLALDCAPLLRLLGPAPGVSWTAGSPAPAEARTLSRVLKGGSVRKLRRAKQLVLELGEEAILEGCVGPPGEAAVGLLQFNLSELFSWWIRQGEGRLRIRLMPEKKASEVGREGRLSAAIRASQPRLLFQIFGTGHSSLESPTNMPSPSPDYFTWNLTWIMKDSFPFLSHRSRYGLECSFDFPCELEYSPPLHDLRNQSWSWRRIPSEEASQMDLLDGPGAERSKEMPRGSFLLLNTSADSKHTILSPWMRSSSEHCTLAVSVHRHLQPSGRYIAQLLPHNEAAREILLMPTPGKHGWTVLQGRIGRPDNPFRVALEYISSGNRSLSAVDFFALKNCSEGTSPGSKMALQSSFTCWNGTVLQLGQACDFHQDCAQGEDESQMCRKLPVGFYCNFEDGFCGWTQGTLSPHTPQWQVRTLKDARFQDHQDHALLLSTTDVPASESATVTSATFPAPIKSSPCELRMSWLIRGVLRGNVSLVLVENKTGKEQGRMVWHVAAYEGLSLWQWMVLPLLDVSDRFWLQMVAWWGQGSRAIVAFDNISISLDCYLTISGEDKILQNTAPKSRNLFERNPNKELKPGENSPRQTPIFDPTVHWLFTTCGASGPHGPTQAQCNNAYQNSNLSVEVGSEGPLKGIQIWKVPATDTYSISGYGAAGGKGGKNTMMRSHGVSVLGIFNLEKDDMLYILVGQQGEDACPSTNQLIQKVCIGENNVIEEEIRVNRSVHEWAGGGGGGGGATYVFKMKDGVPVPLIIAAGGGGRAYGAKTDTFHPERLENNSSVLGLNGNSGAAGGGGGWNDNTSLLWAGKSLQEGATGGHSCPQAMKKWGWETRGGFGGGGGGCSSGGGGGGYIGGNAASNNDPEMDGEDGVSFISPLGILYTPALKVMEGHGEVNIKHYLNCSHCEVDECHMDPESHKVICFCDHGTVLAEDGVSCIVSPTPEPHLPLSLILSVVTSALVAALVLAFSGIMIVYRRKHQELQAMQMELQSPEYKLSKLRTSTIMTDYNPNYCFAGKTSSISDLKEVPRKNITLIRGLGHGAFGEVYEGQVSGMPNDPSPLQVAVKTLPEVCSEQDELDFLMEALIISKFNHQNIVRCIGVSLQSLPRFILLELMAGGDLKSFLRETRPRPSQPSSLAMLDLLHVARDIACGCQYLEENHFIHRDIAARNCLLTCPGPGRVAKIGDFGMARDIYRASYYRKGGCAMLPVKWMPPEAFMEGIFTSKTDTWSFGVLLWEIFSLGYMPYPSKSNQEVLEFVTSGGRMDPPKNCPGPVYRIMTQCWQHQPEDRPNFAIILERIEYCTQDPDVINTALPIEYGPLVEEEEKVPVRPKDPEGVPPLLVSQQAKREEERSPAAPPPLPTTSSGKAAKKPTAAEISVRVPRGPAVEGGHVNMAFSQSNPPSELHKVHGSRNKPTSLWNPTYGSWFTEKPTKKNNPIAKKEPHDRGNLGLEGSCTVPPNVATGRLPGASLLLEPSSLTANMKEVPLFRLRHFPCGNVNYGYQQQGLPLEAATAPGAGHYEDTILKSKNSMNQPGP

[2] = target: Tyrosine-protein kinase Fer (Homo sapiens) (UniProt P16591); assay: Induction of FER degradation in human NCI-H3122 cells at 0.01 to 1 uM after 16 hrs by immunoblot method; type: cell-based
[3] = target: Focal adhesion kinase 1 (Homo sapiens) (UniProt Q05397); assay: Induction of PTK2 degradation in human Kelly cells at 100 nM measured over 2 to 16 hrs by immunoblot method; type: cell-based
SU-DHL-1 = assay: Antiproliferative activity against human SU-DHL1 cells after 72 hrs by CellTiter-Glo luminescent cell viability assay; type: functional, cell-based
[4] = target: T1, ALK tyrosine kinase receptor; assay: Induction of ALK degradation in human Kelly cells at 100 nM after 16 hrs in presence of ALK inhibitor LDK378 by immunoblot method; type: cell-based
Procedure, shortened: (§1)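 Kelly cells were pre-treated for 2 h with DMSO, carfilzomib, MLN4924, pomalidomide, TAE684 or LDK378. Degrader treatment followed for 16 h, and ALK was read by immunoblot.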
Target sequence in this assay (Q9UM73 19-1620 limits assumed): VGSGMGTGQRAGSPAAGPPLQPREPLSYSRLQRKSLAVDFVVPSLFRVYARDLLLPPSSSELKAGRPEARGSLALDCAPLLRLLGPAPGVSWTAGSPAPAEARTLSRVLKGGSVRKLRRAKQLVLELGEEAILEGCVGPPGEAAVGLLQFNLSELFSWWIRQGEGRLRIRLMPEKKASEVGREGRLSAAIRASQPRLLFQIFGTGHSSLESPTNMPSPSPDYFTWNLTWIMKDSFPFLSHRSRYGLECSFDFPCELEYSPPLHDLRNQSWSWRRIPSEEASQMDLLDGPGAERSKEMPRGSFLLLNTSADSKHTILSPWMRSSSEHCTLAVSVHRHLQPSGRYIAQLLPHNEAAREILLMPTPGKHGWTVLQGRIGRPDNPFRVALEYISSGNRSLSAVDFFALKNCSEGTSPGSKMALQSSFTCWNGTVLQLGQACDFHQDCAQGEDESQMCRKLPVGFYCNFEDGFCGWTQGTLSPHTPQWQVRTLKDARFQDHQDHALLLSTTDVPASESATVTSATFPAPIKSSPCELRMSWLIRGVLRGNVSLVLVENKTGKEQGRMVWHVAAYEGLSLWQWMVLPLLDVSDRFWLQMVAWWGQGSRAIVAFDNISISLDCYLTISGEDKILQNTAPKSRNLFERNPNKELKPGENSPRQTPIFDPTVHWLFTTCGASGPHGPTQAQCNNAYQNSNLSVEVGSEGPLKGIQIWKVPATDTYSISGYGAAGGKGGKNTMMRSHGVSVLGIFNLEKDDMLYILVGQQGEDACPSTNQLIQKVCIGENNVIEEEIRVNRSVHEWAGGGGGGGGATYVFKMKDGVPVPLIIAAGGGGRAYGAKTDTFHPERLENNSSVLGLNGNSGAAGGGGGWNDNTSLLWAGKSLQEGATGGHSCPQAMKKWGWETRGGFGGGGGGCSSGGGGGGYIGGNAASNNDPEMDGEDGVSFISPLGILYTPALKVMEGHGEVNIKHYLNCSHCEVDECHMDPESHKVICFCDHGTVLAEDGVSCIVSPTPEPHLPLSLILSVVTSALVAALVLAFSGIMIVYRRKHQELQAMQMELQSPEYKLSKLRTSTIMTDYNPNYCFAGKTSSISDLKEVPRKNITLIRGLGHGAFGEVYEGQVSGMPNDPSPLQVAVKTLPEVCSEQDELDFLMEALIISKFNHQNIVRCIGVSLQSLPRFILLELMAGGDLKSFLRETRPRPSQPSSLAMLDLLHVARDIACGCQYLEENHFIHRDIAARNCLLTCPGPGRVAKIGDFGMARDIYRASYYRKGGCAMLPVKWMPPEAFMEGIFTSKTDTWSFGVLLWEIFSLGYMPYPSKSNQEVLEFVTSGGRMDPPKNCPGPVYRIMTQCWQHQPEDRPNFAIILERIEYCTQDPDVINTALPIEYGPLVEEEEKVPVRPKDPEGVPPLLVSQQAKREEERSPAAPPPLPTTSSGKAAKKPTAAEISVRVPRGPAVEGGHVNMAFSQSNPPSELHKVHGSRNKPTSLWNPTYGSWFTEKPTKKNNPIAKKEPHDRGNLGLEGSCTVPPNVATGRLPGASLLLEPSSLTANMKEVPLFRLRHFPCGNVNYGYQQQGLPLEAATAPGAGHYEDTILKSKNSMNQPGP

[5] = target: T1, ALK tyrosine kinase receptor; assay: Induction of ALK degradation in human Kelly cells at 100 nM after 8 hrs by immunoblot method; type: cell-based
Procedure, shortened: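 Kelly cells were treated with 100 nM compound for varying times and lysed at each time point. ALK levels were read by immunoblot.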
Target sequence in this assay (Q9UM73 19-1620 limits assumed): as above

[6] = target: T2, Aurora kinase A (Homo sapiens) (UniProt O14965); assay: Induction of aurora A degradation in human CHLA20 cells at 100 nM after 16 hrs in presence of pomalidomide and ABCB1 inhibitor tariquidar by immunoblot method; type: cell-based
T2 sequence (whole entry): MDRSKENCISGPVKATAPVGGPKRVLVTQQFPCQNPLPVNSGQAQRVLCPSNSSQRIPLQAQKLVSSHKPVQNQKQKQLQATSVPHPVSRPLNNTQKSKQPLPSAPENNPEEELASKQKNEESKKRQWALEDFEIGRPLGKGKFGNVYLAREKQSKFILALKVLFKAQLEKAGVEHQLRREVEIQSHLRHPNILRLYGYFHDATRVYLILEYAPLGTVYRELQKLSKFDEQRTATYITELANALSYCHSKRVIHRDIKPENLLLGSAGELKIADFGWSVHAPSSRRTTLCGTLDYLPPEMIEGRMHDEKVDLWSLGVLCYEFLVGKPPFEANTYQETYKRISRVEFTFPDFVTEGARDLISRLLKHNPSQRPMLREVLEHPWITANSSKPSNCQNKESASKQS
Procedure, shortened: (§2)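 Cells were pre-treated for 2 h with DMSO, carfilzomib, MLN4924 or pomalidomide, then treated with compound for 16 h, with immunoblot read-out. CHLA20 cells also received 125 nM tariquidar throughout.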

[7] = target: Ribosomal protein S6 kinase alpha-1 (Homo sapiens) (UniProt Q15418); assay: Induction of RPS6KA1 degradation in human NCI-H3122 cells at 250 nM measured over 2 to 16 hrs by immunoblot method; type: cell-based
[8] = target: T2, Aurora kinase A (Homo sapiens); assay: Induction of aurora A degradation in human KARPAS299 cells at 250 nM after 16 hrs in presence of […] inhibitor MLN4924 by immunoblot method; type: cell-based
[9] = target: T2, Aurora kinase A (Homo sapiens); assay: Induction of aurora A degradation in human Kelly cells at 100 nM after 16 hrs in presence of proteasome inhibitor carfilzomib by immunoblot method; type: cell-based; procedure, shortened: as §2
[10] = target: Ribosomal protein S6 kinase alpha-1 (Homo sapiens) (UniProt Q15418); assay: Induction of RPS6KA1 degradation in human KARPAS299 cells at 0.01 to 1 uM after 16 hrs by immunoblot method; type: cell-based
[11] = target: T1, ALK tyrosine kinase receptor; assay: Induction of ALK degradation in human KARPAS299 cells at 250 nM after 16 hrs in presence of ALK inhibitor TAE684 by immunoblot method; type: cell-based
Target sequence in this assay (Q9UM73 19-1620 limits assumed): as the sequence (Q9UM73 19-1620 limits assumed) above

Homo sapiens [12] = species: Homo sapiens; assay: Antiproliferative activity against human CHLA20 cells after 72 hrs in presence of ABCB1 inhibitor tariquidar by CellTiter-Glo luminescent cell viability assay; type: functional, cell-based
[13] = target: T1, ALK tyrosine kinase receptor; assay: Induction of ALK degradation in human CHLA20 cells at 100 nM after 4 hrs in presence of ABCB1 inhibitor tariquidar by immunoblot method; type: cell-based
Procedure, shortened: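 CHLA20 cells were co-treated with 125 nM tariquidar, then treated with 100 nM compound over a time course. ALK was read by immunoblot.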
Target sequence in this assay (Q9UM73 19-1620 limits assumed): as the sequence (Q9UM73 19-1620 limits assumed) above

[14] = target: T1, ALK tyrosine kinase receptor; assay: Induction of ALK degradation in human KARPAS299 cells at 250 nM after 16 hrs in presence of […] inhibitor MLN4924 by immunoblot method; type: cell-based
Target sequence in this assay (Q9UM73 19-1620 limits assumed): as the sequence (Q9UM73 19-1620 limits assumed) above

[15] = target: T1, ALK tyrosine kinase receptor; assay: Induction of ALK degradation in human CHLA20 cells at 100 nM after 16 hrs in presence of ALK inhibitor LDK378 and ABCB1 inhibitor tariquidar by immunoblot method; type: cell-based
Procedure, shortened: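 CHLA20 cells were kept with 125 nM tariquidar and pre-treated for 2 h with DMSO, carfilzomib, MLN4924, pomalidomide, TAE684 or LDK378. A 16 h degrader treatment followed, with immunoblot readout of ALK.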
Target sequence in this assay (Q9UM73 19-1620 limits assumed): as the sequence (Q9UM73 19-1620 limits assumed) above

[16] = target: T1, ALK tyrosine kinase receptor; assay: Induction of ALK degradation in human NCI-H3122 cells at 250 nM after 16 hrs in presence of pomalidomide by immunoblot method; type: cell-based
[17] = target: T1, ALK tyrosine kinase receptor; assay: Induction of ALK degradation in human NCI-H3122 cells at 250 nM after 16 hrs in presence of ALK inhibitor TAE684 by immunoblot method; type: cell-based
[18] = target: T1, ALK tyrosine kinase receptor; assay: Induction of ALK degradation in human Kelly cells after 16 hrs by immunoblot method; type: cell-based
Procedure, shortened: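 Kelly neuroblastoma cells (ABCB1-low) were given a 16 hr dose titration. ALK and Aurora A were then read by western blot. DC50 was determined from two independent experiments.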
Target sequence in this assay (Q9UM73 whole entry): as the sequence (Q9UM73 whole entry) above

Homo sapiens [19] = species: Homo sapiens; assay: Antiproliferative activity against human CHLA20 cells after 72 hrs by CellTiter-Glo luminescent cell viability assay; type: functional, cell-based
[20] = target: T1, ALK tyrosine kinase receptor; assay: Induction of ALK degradation in human Kelly cells at 100 nM after 16 hrs in presence of pomalidomide by immunoblot method; type: cell-based; procedure, shortened: as §1
[21] = target: T2, Aurora kinase A (Homo sapiens); assay: Induction of aurora A degradation in human CHLA20 cells at 100 nM after 16 hrs in presence of […] inhibitor MLN4924 and ABCB1 inhibitor tariquidar by immunoblot method; type: cell-based; procedure, shortened: as §2
[22] = target: T1, ALK tyrosine kinase receptor; assay: Induction of ALK degradation in human NCI-H3122 cells at 250 nM after 16 hrs in presence of ALK inhibitor LDK378 by immunoblot method; type: cell-based
NCI-H3122 = assay: Antiproliferative activity against human NCI-H3122 cells after 72 hrs by CellTiter-Glo luminescent cell viability assay; type: functional, cell-based
SH-SY5Y = assay: Antiproliferative activity against human SH-SY5Y cells after 72 hrs in presence of ABCB1 inhibitor tariquidar by CellTiter-Glo luminescent cell viability assay; type: functional, cell-based
[23] = target: T1, ALK tyrosine kinase receptor; assay: Induction of ALK degradation in human KARPAS299 cells at 250 nM after 16 hrs in presence of pomalidomide by immunoblot method; type: cell-based
[24] = target: T2, Aurora kinase A (Homo sapiens); assay: Induction of aurora A degradation in human NCI-H3122 cells at 250 nM after 16 hrs in presence of proteasome inhibitor carfilzomib by immunoblot method; type: cell-based
[25] = target: T2, Aurora kinase A (Homo sapiens); assay: Induction of aurora A degradation in human Kelly cells at 100 nM measured over 2 to 16 hrs by immunoblot method; type: cell-based
Procedure, shortened: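 Kelly cells were given 100 nM compound for varying times, and lysates were immunoblotted for Aurora A.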

Chain of Ribosomal protein S6 kinase alpha-1 (Homo sapiens) (Q15418 whole entry): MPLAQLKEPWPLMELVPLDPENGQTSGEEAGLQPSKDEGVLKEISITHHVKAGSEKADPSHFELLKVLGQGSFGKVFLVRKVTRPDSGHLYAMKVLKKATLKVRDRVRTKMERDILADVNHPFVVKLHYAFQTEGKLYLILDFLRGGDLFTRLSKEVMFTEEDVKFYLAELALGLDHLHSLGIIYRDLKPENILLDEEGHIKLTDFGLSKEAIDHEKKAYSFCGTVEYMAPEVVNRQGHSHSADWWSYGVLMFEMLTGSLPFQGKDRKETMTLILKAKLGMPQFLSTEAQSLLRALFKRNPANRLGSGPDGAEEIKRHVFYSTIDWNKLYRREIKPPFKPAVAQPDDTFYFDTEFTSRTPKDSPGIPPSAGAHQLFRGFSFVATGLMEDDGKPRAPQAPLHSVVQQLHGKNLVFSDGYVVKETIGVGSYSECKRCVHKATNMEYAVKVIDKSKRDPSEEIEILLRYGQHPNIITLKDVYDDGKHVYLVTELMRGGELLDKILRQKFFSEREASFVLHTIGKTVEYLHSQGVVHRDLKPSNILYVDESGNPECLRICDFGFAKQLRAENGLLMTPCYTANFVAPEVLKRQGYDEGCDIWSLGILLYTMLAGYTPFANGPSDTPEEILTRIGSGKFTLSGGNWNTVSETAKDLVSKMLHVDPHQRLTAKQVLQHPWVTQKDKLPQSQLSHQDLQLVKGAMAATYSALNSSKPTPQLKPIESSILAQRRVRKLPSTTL
Chain of Tyrosine-protein kinase Fer (Homo sapiens) (P16591 whole entry, looked up): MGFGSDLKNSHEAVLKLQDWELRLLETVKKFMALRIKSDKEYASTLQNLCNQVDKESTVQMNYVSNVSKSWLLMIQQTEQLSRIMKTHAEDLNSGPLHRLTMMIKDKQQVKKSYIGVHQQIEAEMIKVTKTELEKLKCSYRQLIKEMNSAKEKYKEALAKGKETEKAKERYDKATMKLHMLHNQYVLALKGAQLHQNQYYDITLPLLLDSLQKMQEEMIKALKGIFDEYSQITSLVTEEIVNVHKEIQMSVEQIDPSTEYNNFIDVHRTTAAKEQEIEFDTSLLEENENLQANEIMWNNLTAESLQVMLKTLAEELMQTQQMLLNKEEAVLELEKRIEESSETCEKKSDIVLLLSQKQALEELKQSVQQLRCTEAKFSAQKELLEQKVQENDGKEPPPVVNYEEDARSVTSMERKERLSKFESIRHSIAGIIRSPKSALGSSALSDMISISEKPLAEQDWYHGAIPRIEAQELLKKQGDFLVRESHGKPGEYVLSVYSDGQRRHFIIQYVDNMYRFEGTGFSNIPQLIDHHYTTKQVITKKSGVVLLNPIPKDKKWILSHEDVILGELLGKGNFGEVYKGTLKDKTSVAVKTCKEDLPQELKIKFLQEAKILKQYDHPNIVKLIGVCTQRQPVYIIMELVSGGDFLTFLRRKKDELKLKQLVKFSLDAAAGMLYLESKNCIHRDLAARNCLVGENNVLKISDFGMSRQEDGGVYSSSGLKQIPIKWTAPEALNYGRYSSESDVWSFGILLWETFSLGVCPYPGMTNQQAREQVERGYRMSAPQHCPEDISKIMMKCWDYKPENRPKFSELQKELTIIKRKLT

| DC50 [1] | Activity [2] | Activity [3] | Activity [4] | Activity [5] | Activity [6] | Activity [7] | Activity [8] | Activity [9] | Activity [10] | Activity [11] | Activity [13] | Activity [14] | Activity [15] | Activity [16] | Activity [17] | DC50 [18] | SMILES | Activity (SU-DHL-1) | Activity (Homo sapiens [12]) | Activity (Homo sapiens [19]) | further results |
| --- | --- | --- | --- | --- | --- | --- | --- | --- | --- | --- | --- | --- | --- | --- | --- | --- | --- | --- | --- | --- | --- |
| 0.18 µM | Active | Active | inactive | Active | inactive | Active | inactive | inactive | Active | inactive | Active | inactive | inactive | inactive | inactive | 0.05 µM | COc1cc(N2CCN(CCOCCOCCNC(=O)CNc3cccc4c3C(=O)N(C3CCC(=O)NC3=O)C4=O)CC2)ccc1Nc1ncc(Cl)c(Nc2ccccc2S(=O)(=O)C(C)C)n1 (stereo unspecified) | Active | Active | inactive | Activity [20]: inactive; Activity [21]: inactive; Activity [22]: Active; Activity (NCI-H3122): Active; Activity (SH-SY5Y): Active; Activity [23]: inactive; Activity [24]: inactive; Activity [25]: Active |
| 0.04 µM | Active | Active | inactive | Active | inactive | Active | inactive | inactive | Active | inactive | Active | inactive | inactive | inactive | inactive | 0.05 µM | Cc1cc(Nc2ncc(Cl)c(Nc3ccccc3S(=O)(=O)C(C)C)n2)c(OC(C)C)cc1C1CCN(CCOCCOCCNC(=O)CNc2cccc3c2C(=O)N(C2CCC(=O)NC2=O)C3=O)CC1 (stereo unspecified) | Active | Active | inactive | Activity [20]: inactive; Activity [21]: inactive; Activity [22]: Active; Activity (NCI-H3122): Active; Activity (SH-SY5Y): Active; Activity [23]: inactive; Activity [24]: inactive; Activity [25]: Active |
